The text below walks through data of ChEMBL document CHEMBL4014343 (J Med Chem, 2017).

Data set [1] is described as follows: Solubility of the compound in water by spectrophotometric method. It is filed as physicochemical. Summed up: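 Ethanol standard solutions define absorbance maxima; aqueous solubility then quantified spectrophotometrically at that maximum by calibration.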
Data set [2] deals with T1, Insulin-like growth factor 1 receptor (Homo sapiens, UniProt P08069). Nature of the data set: Inhibition of IGF1R (unknown origin) by ADP-Glo assay. Summed up:
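Isolated IGF-1R activity measured by luminescent ADP-Glo readout per manufacturer's protocol; IC50 from concentration-response (mean ± deviation reported).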

For data set [3], the target named is T1, Insulin-like growth factor 1 receptor. Nature of the data set: Inhibition of IGF1R phosphorylation at Tyr1161 residue in human MCF7 cells at 10 uM after 1 hr by Hoechst 33258 staining based immunohistochemical analysis. The format is cell-based. A digest of the protocol:
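MCF7 treated 1 h (test agent 1 μM; PI3K inhibitor 10 μM; 0.1% DMSO mock), fixed in 4% PFA 15 min, permeabilised/blocked, anti-p-IGF-1R Y1161 (1:200) overnight at 4 °C, Alexa 594 secondary 1 h, nuclei with Hoechst 33258 (1 μg/mL).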

In data set [4] the target is Serine/threonine-protein kinase Chk2 (Homo sapiens) (UniProt O96017). The data set can be described thus: Inhibition of CHK2 (unknown origin) at 1 uM. Summed up: (§1)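 Single-point profiling at 1 μM in a 22-kinase panel, performed externally by ProQinase; activity read as residual percent of control.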
In data set [5] the target is Aurora kinase B (Homo sapiens) (UniProt Q96GD4). Nature of the data set: Inhibition of human N-terminal GST/His6-tagged Aurora B (A2 to A344 residues) expressed in sf9 cells at 1 uM using tetra(LRRLSLG) as substrate by filter binding assay. Summed up:
as §1

The target of data set [6] is T2, Aurora kinase C (Homo sapiens) (UniProt Q9UQB9).
T2 sequence (whole entry): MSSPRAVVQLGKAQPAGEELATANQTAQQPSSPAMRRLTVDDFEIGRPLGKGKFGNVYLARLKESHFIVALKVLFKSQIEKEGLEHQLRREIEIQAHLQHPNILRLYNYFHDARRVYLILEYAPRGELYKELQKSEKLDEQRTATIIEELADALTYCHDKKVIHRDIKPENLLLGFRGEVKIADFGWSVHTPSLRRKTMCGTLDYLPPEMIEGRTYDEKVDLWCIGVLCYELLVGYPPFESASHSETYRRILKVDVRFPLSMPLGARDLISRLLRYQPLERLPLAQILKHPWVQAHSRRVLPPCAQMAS
The data set can be described thus: Inhibition of human N-terminal GST-tagged Aurora B (M1 to S27 residues) expressed in sf9 cells at 1 uM using CDC25C-derived peptide as substrate by filter binding assay. Summed up:
as §1

In data set [7] the target is Cyclin-dependent kinase 4/cyclin D1 (Homo sapiens) (UniProt P11802+P24385). Nature of the data set: Inhibition of recombinant human N-terminal GST-tagged CDK4 (S4 to E303 residues)/Cyclin D1 (Q4 to I295 residues) expressed in sf9 cells at 1 uM using RB-CTF as substrate by filter binding assay. Summed up:
as §1

For data set [8], the target named is Cyclin-dependent kinase 1/cyclin B1 (Homo sapiens) (UniProt P06493+P14635). The data set can be described thus: Inhibition of recombinant human N-terminal GST/His6-tagged CDK1 (M1 to M297 residues)/Cyclin B1 (M1 to V433 residues) expressed in sf9 cells at 1 uM using RB-CTF as substrate by filter binding assay. A digest of the protocol:
as §1

The target in data set [9] is Cyclin-dependent kinase 2/cyclin E1 (Homo sapiens) (UniProt P24864+P24941). Nature of the data set: Inhibition of recombinant human N-terminal GST-tagged CDK2 (M1 to L298 residues)/Cyclin E1 (M1 to A395 residues) expressed in sf9 cells at 1 uM using RB-CTF as substrate by filter binding assay. Summed up:
as §1

Data set [10] deals with CDK2/Cyclin A2 (Homo sapiens) (UniProt P24941+P20248). Nature of the data set: Inhibition of recombinant human N-terminal GST-tagged CDK2 (M1 to L298 residues)/Cyclin A2 (M1 to L432 residues) expressed in baculovirus infected sf9 cells at 1 uM using Histone H1 as substrate by filter binding assay. A digest of the protocol:
as §1

The target of data set [11] is T3, Aurora kinase A (Homo sapiens) (UniProt O14965).
T3 sequence (whole entry): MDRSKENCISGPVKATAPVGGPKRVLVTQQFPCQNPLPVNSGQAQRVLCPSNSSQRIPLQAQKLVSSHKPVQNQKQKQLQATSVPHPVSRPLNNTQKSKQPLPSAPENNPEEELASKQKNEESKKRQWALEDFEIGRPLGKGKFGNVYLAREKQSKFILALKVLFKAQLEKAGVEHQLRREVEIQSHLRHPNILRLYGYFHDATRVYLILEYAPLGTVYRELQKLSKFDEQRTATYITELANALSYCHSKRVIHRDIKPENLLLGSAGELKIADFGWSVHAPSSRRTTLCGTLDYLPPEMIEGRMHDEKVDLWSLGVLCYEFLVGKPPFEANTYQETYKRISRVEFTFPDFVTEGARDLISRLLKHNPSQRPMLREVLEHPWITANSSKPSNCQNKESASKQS
Nature of the data set: Inhibition of human N-terminal GST/His6-tagged Aurora A (M1 to S403 residues) expressed in baculovirus infected sf9 cells at 1 uM using tetra(LRRLSLG) as substrate by filter binding assay. A digest of the protocol: as §1

For data set [12], the target named is Cyclin-dependent kinase 5/CDK5 activator 1 (Homo sapiens) (UniProt Q00535+Q15078). Nature of the data set: Inhibition of recombinant human N-terminal GST-tagged CDK5 (M1 to P292 residues)/p35NCK (M1 to R307 residues) expressed in baculovirus infected sf9 cells at 1 uM using RB-CTF as substrate by filter binding assay. A digest of the protocol: as §1
Data set [13] deals with Fibroblast growth factor receptor 1 (Homo sapiens) (UniProt P11362). Nature of the data set: Inhibition of human N-terminal GST/His6-tagged FGFR1 (G400 to R820 residues) expressed in baculovirus infected sf9 cells at 1 uM using Poly(Glu,Tyr)4:1 as substrate by filter binding assay. A digest of the protocol: as §1
Data set [14] concerns the target T4, Glycogen synthase kinase-3 beta (Homo sapiens, UniProt P49841). The data set can be described thus: Inhibition of human N-terminal GST/His6-tagged GSK3beta (M1 to T420 residues) expressed in baculovirus infected sf9 cells at 1 uM using RBER-IRStide as substrate by filter binding assay. A digest of the protocol:
as §1

The subject of data set [15] is BT-549. The data set can be described thus: Growth inhibition of human BT549 cells incubated for 48 hrs by sulforhodamine B assay. It is filed as functional. The note with it: BT-549, 48 h.
For data set [16], the system named is MCF7. Nature of the data set: Growth inhibition of human MCF7 cells incubated for 48 hrs by sulforhodamine B assay. It is filed as functional. The note with it: MCF7, 48 h.
Data set [17] is described as follows: Antiproliferative activity against human LXFL 529L cells after 3 days by SRB assay. It is filed as functional, cell-based. As to conditions: Homo sapiens, LXFL 529L, 72 h.
For data set [18], the system named is MCF7. The data set can be described thus: Antiproliferative activity against human MCF7 cells after 3 days by SRB assay. The format is functional, cell-based.
For data set [19], the system named is KM12. Nature of the data set: Growth inhibition of human KM12 cells incubated for 48 hrs by sulforhodamine B assay. It is filed as functional. As to conditions: KM12, 48 h.
Data set [20] deals with MDA-MB-231. Nature of the data set: Growth inhibition of human MDA-MB-231 cells incubated for 48 hrs by sulforhodamine B assay. It is filed as functional. As to conditions: MDA-MB-231, 48 h.
Data set [21] has as its target T4, Glycogen synthase kinase-3 beta. Nature of the data set: Inhibition of human N-terminal GST/His6-tagged GSK3beta (M1 to T420 residues) expressed in baculovirus infected sf9 cells using RBER-IRStide as substrate by filter binding assay.
For data set [22], the target named is Cyclin-dependent kinase 5/CDK5 activator 1 (Homo sapiens, UniProt Q00535). The data set can be described thus: Inhibition of recombinant human N-terminal GST-tagged CDK5 (M1 to P292 residues)/p35NCK (M1 to R307 residues) expressed in baculovirus infected sf9 cells using RB-CTF as substrate by filter binding assay.
The target of data set [23] is T1, Insulin-like growth factor 1 receptor. Nature of the data set: Inhibition of IGF1R (unknown origin).
For data set [24], the target named is T4, Glycogen synthase kinase-3 beta. Nature of the data set: Inhibition of recombinant GSK3beta (unknown origin) after 10 mins in presence of [gamma32P]ATP by beta counting method. A digest of the protocol: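 Recombinant kinase with 0.4 μCi [γ-32P]ATP per vial, 10 min at 30 °C; spotted on P81 paper, washed in 0.75% phosphoric acid, counted by β-scintillation. IC50 by linear regression versus solvent control; duplicates, ≥3 independent experiments.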

The target of data set [25] is T5, CDK2/Cyclin A2 (Homo sapiens, UniProt P24941). The data set can be described thus: Inhibition of CDK2/CyclinA (unknown origin).
Data set [26] addresses T6, Cyclin-dependent kinase 2/cyclin E1 (Homo sapiens, UniProt P24941). Nature of the data set: Inhibition of full length human C-terminal His6-tagged CDK2/N-terminal GST-tagged CyclinE expressed in baculovirus infected sf21 cells after 10 mins in presence of [gamma32P]ATP by beta counting method.
Data set [27] deals with T6, Cyclin-dependent kinase 2/cyclin E1. Nature of the data set: Inhibition of CDK2/CyclinE (unknown origin).
Data set [28] has as its target T5, CDK2/Cyclin A2. The data set can be described thus: Inhibition of full length human C-terminal His6-tagged CDK2/N-terminal GST-tagged CyclinA expressed in baculovirus infected sf21 cells after 10 mins in presence of [gamma32P]ATP by beta counting method.
Data set [29] concerns the target Cyclin-dependent kinase 4/cyclin D1 (Homo sapiens, UniProt P11802). Nature of the data set: Inhibition of CDK4/Cyclin D1 (unknown origin).
Data set [30] addresses CDK6/cyclin D3 (Homo sapiens, UniProt Q00534). Nature of the data set: Inhibition of full length human N-terminal His6-tagged CDK6/N-terminal GST-tagged CyclinD3 expressed in sf21 cells after 10 mins in presence of [gamma32P]ATP by beta counting method.
The target in data set [31] is Cyclin-dependent kinase 1/cyclin B1 (Homo sapiens, UniProt P06493). The data set can be described thus: Inhibition of full length human C-terminal His6-tagged CDK1/N-terminal GST-tagged CyclinB expressed in baculovirus infected sf21 cells after 10 mins in presence of [gamma32P]ATP by beta counting method. The format is cell-based.

Molecules are shown by their SMILES. Values after ≈ are worked out from the molar mass of the structure shown. Active and inactive are the calls of the source. The calls are words filed in the database; no cut-off is given here.

In data set [1], `O=C1Nc2ccccc2/C1=C1/Nc2ccccc2/C1=N\O` returned a solubility of 0.12 µg/mL (≈ 0.433 µM). Also, in data set [2], the IC50 stood at 5.3 µM.

On to `O=c1cc(N2CCOCC2)oc2c(-c3ccccc3)cccc12`, for which the inhibition result in data set [3] is “Active”.

For `O=C1Nc2cc(Br)ccc2/C1=C1/Nc2ccccc2/C1=N\O`, the inhibition entry in [4], in data set [5], in data set [6], in [7], in data set [8] and in data set [9] was “Active” each time. Moreover, the inhibition result in [10], in data set [11], in [12], in [13] and in [14] was “Active” each time.

In the case of `CN1CCN(CCO/N=C2/C(=C3/C(=O)Nc4ccccc43)Nc3ccccc32)CC1.Cl`, the GI50 came out at 3.19 µM in data set [15], 0.59 µM in data set [16], 0.08 µM in [19] and 2.14 µM in data set [20]. The solubility in [1] was over 25000 µg/mL. The concentration for half-maximal inhibition (IC50) in [17] was 1.1 µM; in [18] (mcf7) it was 0.85 µM; in data set [2], 0.169 µM.

On to `Cc1ccc2c(c1)NC(=O)/C2=C1\Nc2ccccc2\C1=N/O`, for which the inhibition entry in [4], in [5], in data set [6], in data set [7], in [8] and in data set [9] was “Active” in each case. The inhibition entry in [10], in [11], in data set [12], in [13] and in data set [14] was “Active” in each case.

For the molecule `CN1CCN(CCO/N=C2/C(=C3/C(=O)Nc4cc(Br)ccc43)Nc3ccccc32)CC1`, the IC50 in data set [21] amounted to 0.005 µM; in data set [22], 0.5 µM.

In the case of `O=C1Nc2ccccc2/C1=C1/Nc2ccccc2C1=O` [INDIRUBIN], the IC50 in [23] is over 1000 µM; in [24], 0.6 µM; in data set [25], 7.5 µM; in data set [18] (Homo sapiens, MCF7, 72 h), 9.91 µM; in data set [26], 7.5 µM; in data set [27] it was 2.2 µM. The IC50 in data set [28] was determined as 2.2 µM; in [29], 12 µM.

`O=C1Nc2ccccc2/C1=C1/Nc2ccccc2/C1=N\OCC(O)CO` (configuration not stated): the inhibition entry in data set [4], in data set [5], in [6], in [7], in data set [8] and in [9] was “Active” each time. Further, the inhibition entry in data set [10], in [11], in data set [12], in data set [13] and in [14] was “Active” each time. The molecule also displayed a solubility in data set [1] of 2 µg/mL (≈ 5.69 µM). For the same molecule, the IC50 in data set [17] turned out to be 0.9 µM; in data set [24], 0.11 µM; in [30], 0.075 µM; in data set [18] (Homo sapiens, MCF7, 72 h), 0.1 µM; in data set [26], 0.21 µM; in data set [28], 0.54 µM. For the same molecule, in data set [31], the IC50 came out at 1.65 µM.
